# Source: the RNAGym collection of RNA variant scans (doi:10.1126/science.aae0568)
# This sample holds only a part of the variants without activity.
# B1: tRNA (parent)
# chain: GUUCCGUUGGCGUAAUGGUAACGCGUCUCCCUCCUAAGGAGAAGACUGCGGGUUCGAGUCCCGUACGGAACG
# Variants of: B1
# Experiment: yeast fitness relative to wild type (ratio to wild type); higher = fitter; tRNA-Arg(CCU), competitive growth, 37 C, YPD
# In short: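 Gene amplicons from the start population and from each of six end populations were read by 100-nucleotide paired-end sequencing. Those end populations came from pooled Saccharomyces cerevisiae strains carrying tRNA-Arg(CCU) gene variants at the native locus, competed in YPD at 37°C for 24 hours. Fitness relative to wild type was worked out from changes in genotype frequencies. Genotypes needed ≥ 100 starting reads, and estimates < 0.5 were set to 0.5.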
row,Variant,yeast fitness
1,GAUUCGUGGGCGUAAUGGUAACGCGUCUCCCUCCUAAGGAGAAGACUGCGGGUUGGAGUCCCGUACGAAACG,≤ 0.5
2,GAUCGGUUGGCGUUAUGGAAACCCGUCUACCUCCUAAGGAGAAGACUGCGGGUUCGAGUCCCGUAAGGAACG,≤ 0.5
3,GAUACGUUGGCGUAAUGCUAACGCGUCUCCCUCCUAAGGAGAAGACAGCGGGUUUGAGUCCCGUACGGAACG,0.793
4,GAUCGGUUGGCGUAAUGGUAACGCGUCUCCCUCCUAAGGAGAAGACUGCGGGAUCGAGUCCCGUAUGGAACG,≤ 0.5
5,GAUCAGUUGGCGUAAUGGUAACGCGUCUCCCUCCUAAGGAGAAGACUGCGGGUUCGAGUACCGUACGGAACG,≤ 0.5
6,GAUACAUUGGCGUAAUGGUAACGCGUCUGCCUCCUAAGGAGAAGACUGCGGGUUCGGGUCCCGUACGGAACG,≤ 0.5
7,GAUCGGUUGGCGUAAUGGUAACGCGUCUCCUUCCUAAGGAGAAGACUGCGGGUUCGAGUCCCGUAUGGAACG,≤ 0.5
8,GAUCCGUUGGCGUAAUGGUAACGCGUCUCCCUCCUAAGGAGGGGACUGCAGGUUCGAGUCCCGUACGGAACG,0.541
9,GAUACGUUGGCGUAAUGGGAACGCGUCUCCCUCCUAAGGAGAAGACUGCGGGUUCGAGUCCCGUACGGAACG,≤ 0.5
10,GAUCCGUUGGCGUAAUGGUAACGCGUCUCCCUCCUAAGGAGAAGACUGCGGGUUCGCGUCCCGUACGGAACG,0.607
11,GAUGCGUUGGCGUAAUGGUAACGCGUCUCCCUCUUAAGGAGAAGACUGCGGGUUCGAGUCCCGUACGGAACG,≤ 0.5
12,GAUCGGUUGGGGUUUCGGUAACGCGUCUUCCUCCUAAGGAGAAGACUGCGGGUUCGAGUCCCGUACGGAACG,≤ 0.5
13,GAUGCGUUGGCGUUAUGGUAACGCGUCUCCCUCCUAAGGAGAAGACUGCGGGUUCGAGUACCGUACGGAACG,≤ 0.5
14,GAUCCGUUGGCGUAAUGGUAACGCGUCUCCCUCCUAAGGAGAAGUCUGCGGGUUCGAGUCCGGUACGGAACG,≤ 0.5
15,GAUACGUUGGCGUAAUGGUAACGCGUCUCCCUCCUAAGGAGAAGAGUGCGGAUUCGAGUCCCGUACGGAUCG,≤ 0.5
16,GAUCUGUUGGCGUAGUGGUAACGCGUCUCCCUCUUAAGGACAAGACUGCGGGUUAGAGUCCCGUACGGAACG,≤ 0.5
17,GAUACGUUGGCGUAAUGGUAACGCGUCUCCCUCAUAAGGAGACGAUUGCGGGUUCGAGUCCCGUACGGAACG,≤ 0.5
18,GAUCUGUUGGCGUAAUGGUAACACGUCUCCCUCCUAGGGAGAAGACUGCGGGUUCGAGUCCCGUACGGAACG,0.689
19,GAUCAGUUGGCGUAAUGGUAACGCGUCUCCCUCCUAAGGAGAAGACUGCGGGUUCGAGUCCCGUACGGAACG,0.611
20,GAUCAGUUGGCGUAAUGGUAACGCGUCUUCCUCCUAAGGAGAAGACUGCGGGUUCGAGUCCUGUACGGAUCG,≤ 0.5
21,GAUUCGUUGGCGUAAUGGUAACGCGUCUCCCUCCUAAGGAGAACACUGCGGGUUCGAGUCACGUACGGAACG,≤ 0.5
22,GAUCGGUUGGCGUGAUGGUAACGCGUCUCGCUCCUAAGGAGAAGAUUGCGGGUUCGAGUCCCGUAAGGAUCG,≤ 0.5
23,GAUCCGUUGGCGUAAUGGUAACGCGUCUCCCUCCUAAGGAGAGGACUGCGGGUUCGAGUCCCGUACGGAACG,0.988
24,GAUCCGUUGGCGUAAUGGUAACGCGUCUCCCUCCUAAGGAGAUGACUGCGGGUUCGAGUCCCGUACGGAACG,0.956
25,GAUCAGUUGGCGUAAUGGUAACGCGUCUCCCUCCUAAGGAGAAGACUGCAGGUUCGAGUCCCGUACGGAACG,≤ 0.5

row,Variant,yeast fitness
1,GAUCGGUUGGCGUAAUGGUAACGCGUCUCCCUCCUAAGGAGAAGACUGCGGGUUCGAGUCCCGUAUGGAACG,0.657
2,GAUGCGUUAGCGUAAUGGUAACGCGUCUCCCUCCUAAGGAGAAAACUGCGGGUCCGAGUCCCGUACGGAACG,≤ 0.5
3,GAUCAGUUGGCGUAAUGGUAACGCGUCUCCCUCCUAAGGAGAAGAUUGCCGGUUCGAGUCCCGUACGGAACG,≤ 0.5
4,GAUGCGUUGGCGUAAUGGUAACGCGUCUCCCUCCUAAGGAGAAGACUGCGGGUUCAAAUCCCGUCCGGAACG,≤ 0.5
5,GAUCGGUUGGCGUAAUGGUAACGCGUCUCCCUCCUAUGGAGAAGACUGUGGGUUCGAGUCUCGUACGGAACG,≤ 0.5
6,GAUGGGUUGGCGUAAUGGUAACGCAUCUCGCUCAUAAGGAGAAGACUGGGGGUUCGAGUCCCGUACGGAACG,≤ 0.5
7,GAUCGGUUGGCGUAAUGGUAACGUGUCUCGCUCCUAAGGAGAAGACUGUGGGUUCGAGUCCCGUACGGAACG,≤ 0.5
8,GAUCGGUUGGGGUAAUGGUGACGCGUCUCCCUCCUAAGGAGAAGACUGCGGGUUCGAGUCCCGUACGGAACG,≤ 0.5
9,GAUCCGUUGGCGUAAUGGUAACGCGUCUCCCUCCUAAGGAGAAGACUGCGGGUUCGAGUCCCGUUCGGAACG,0.812
10,GAUCCGUUGGCGUAAUGGUAACGCGUCUCCCUCCUAAGGAGAAGACUGCGGGUUCGAGUCCCGUGCGGAACG,0.938
11,GAUCCGUUGGCGUAAUGGUAACGCGUCUCCCUCCUAAGGAGAAGCCUGCGGGUUCGAGUCCCGUUCGGAACG,0.624
12,GAUCCGUUGGCGUAAUGGUAACGCGUCUCCCUCCUAAGGAGAAGCCUGCGGGUUCGAGUCCCGUCCGGAACG,0.764
13,GAUCGGUUGGGGUAAUGGCGACGCGUCUCCCUCCUAAGGAGAAGACUGCGGGUUCGAGUCCCGUACGGAACG,≤ 0.5
14,GAUCUGUUGGCGUAAUGGUAACGCGUCUGCCUCCUAUGGAGAAGACUGCGGGUUCGAGUCCCGUACGGAACG,0.512
15,GAUCGGUUGGCGUAAUGGUAACGUGUCUCGCUCCUAAGGAGAAGACUGCGGGUUCGAGUCCCGUACGGACCG,0.54
16,GAUUCGUUGGCGUAAUGGUAACGCGUCACUCUCCUAAGGAGAAGACUGCGGGUUCGGGUCCCGUACGGAACG,0.688
17,GAUUCGUUGCCGUAAUGGUAACGCGUCUUCCACCUAAGGAGAUGACUGCGGGUUCGAGUCCCGUACGGAACG,≤ 0.5
18,GAUGCGUUGGCGUAAUGGUAACGCGUCUCCCUCCUAAGGAGGAGUCUGCGGGUUCGAGUCCCGUAUGGAACG,≤ 0.5
19,GAUGCGUAGGCAUAAUGGUAACGCGUCUCCCUCCUAAGGAGAAGACUACGGGUUCGAGUCCCGUACGGCACG,0.544
20,GAUCGGUUGGCGUGAUGGUAACGCGUCUCGCUCCUAAGGAGAAGAUUGCGGGUUCGAGUCCCGUACGGAACG,≤ 0.5
21,GAUCUGUUGGCGUAAUGGUAACGUGUCUCCCUCCUAAGGAGAAGACUGCGGGUCCGAAUCCCGUACGGAACG,0.569
22,GAUCGGUUGGCGUAAUGGUAACGCGUCUCCCUCCUAAGGAGUAGACUGCGGGUUCGAGUCCCGUACGGAACG,≤ 0.5
23,GAUCGGUUGGCGUAAUGGUAACGCGUCUCCCUCCUAAGGAGGAGACUGCGGGUUCGAGUCCCGUACGGAACG,0.541
24,GAUACGUUGGCGCAAUGGUAACGCGUCUCCCUCCUAAGGAGGAGACUGCGGGUUCGAGUCUCGUACGGAACG,≤ 0.5
25,GAUGCGUUGGCGUAAUGGUAACGCGUCUCCCUCCUAAGGAGAAGACUGCGGGUUCGAGUCCCGUACGGAACG,0.838

row,Variant,yeast fitness
1,GAUCGGUUGGCGUAAUGGUAACGUGUCUCGCUCCUAAGGAGAAGACUGGGGGUUCGAGUCGCGUACGGAACG,≤ 0.5
2,GAUCAGUUGGUGUAAUGGUAACGCGUGUCCCUCCUAAGGAGAAGACUGCGGGUUCGAGUACCGUACGGAACG,≤ 0.5
3,GAUCCGUUGGCGUAAUGGUAACGCGUCUCCCUCCUAAGGAGGAGACUGCGGGUUCGAGUCUCAUACGGAACG,≤ 0.5
4,GAUCGGUAGGCGUAAUGGUAACGUGUCUCCCUCCUAAGGAGAAGACUGCGGGUUCGAGUCGCGUAUGGUACG,≤ 0.5
5,GAUCGGUAGGCGUAAUGGUAACGCGUCUCCCUCCUAAGGAGAAAACUACCGGUUCGAGUCCCGUACGGAACG,≤ 0.5
6,GAUGCGUUGGCGUAAUGGUAACGCGUCUCCCUCCUAACGAGAAGUCUGCCGAUUCGAGUCCCGUACGGAACG,0.849
7,GAUCAGUUGGCGUAAUGGUAACGCGUCUCCCUCCUAAGGAGAAGACUGCGGGUUCGAGUCCCGCACGGAACG,0.595
8,GAUCAGUUCGCGUAACGGUAACGCCUCUCCCUCCUAAGGAGAAGACUGCGGGUUCGAGUCCCGUCCGGAACG,≤ 0.5
9,GAUCCGUUGGCGUAAUGGUAACGCGUCUCCCUCCUAAGGAGGAGACUGCGGGUUCGAGUCCCGUACGGAACG,0.74
10,GAUCCGUUGGCGUAAUGGUAACGCGUCUCCCUCCUAAGGAGUAGACUGCGGGUUCGAGUCCCGUACGGAACG,0.864
11,GAUCCGUUGGCGUAAUGGUAACGCGUCUCCCUCCUAAGGAGAAGACUGCGGGUUCGUGUCUCGUAGGGAACG,≤ 0.5
12,GAUCGGUAGGCGUAAUGGUAACGCGUCUCCCUCCUAAGGAGAAGACUGCGGGUUCGAGUCACGUACGGAACG,≤ 0.5
13,GAUCAGUUGGCGUAAUGGUAACGCGUCUCCCUCCUAAGGAGAAGACUGCGGGGUCGAGUCCCGUACGGAACG,0.514
14,GAUCAGUUGGCGUAAUGGUAACGCGUCUCCCUUCUAAGGAGAAGACUGCGGGUUCGGGUCCCGUAGGGAACG,≤ 0.5
15,GAUCCGUUGGCGUAAUGGUAACGCGUCUCCCUCCUAAGGAGAAGACUGCGGGUUCGAGUCCCGUACGGACCG,1
16,GAUCAGUUGGCGUAAUGGUAACGCGUCUCUCUCCUAAGGAGAAGACUGCGGGUUCGAGUCCCGUACGGUACG,≤ 0.5
17,GAUACGUUGGCGUAAUGGUAAAGCGUCUCCCUCCUAAGGAGAAGACUGCGGGUUUGAGUCCCGUACGGAACG,≤ 0.5
18,GAUCGGUUGGCGUAAUGGUAACGUGUCUCGCUCCUAAGGAGAAGACUGCGGGUUCGAGUCCCGUACGGAACG,≤ 0.5
19,GAUCCGUUGGCGUAAUGGUAACGCGUCUCCCUCCUAAGGAGAAGCCUGCGGGUUAGAGUCCCGUACGGAACG,≤ 0.5
20,GAUCUGUUGGCGUAAUGGUAUCGCGUCUCGCUCCUAAGGAGAAGACUGCGGGUUCGAGUCCCGUACGGAUCG,≤ 0.5
21,GAUCCGUUGGCGUAAUGGUAACGCGUCUCCCUCCUAAGGAGAAGCCUGCGGGUUCGAGUCCCGUACGGACCG,0.758
22,GAUUCGUUGGCGUAAUGGUAACGCCUCUCCCUCCUAAGGAGAAGACUGUGGGUUCGAGUCUCGUACGGAACG,0.581
23,GAUCUGUUGGCGUAAUGGUAACGUGUCUCCCUCUUAAGGCGAAGACUGCGGGUUCGAGUCCCGUACGGAACG,≤ 0.5
24,GAUUCGUUGGCGUAAUGGUAACGCGUCACUCUCCUAAGGAGAAGACUGCGGGUUCGAGUGCCGUAGGGAACG,≤ 0.5
25,GAUCCGUUGGCGUAAUGGUAACGCGUCUCCCUCCUAAGGAGAAGCCUGCGGGUUCGAGUCCCGUACGGAACG,0.933
